Source: ChEMBL document CHEMBL4842338, “System-oriented optimization of multi-target 2,6-diaminopurine derivatives: Easily accessible broad-spectrum antivirals active against flaviviruses, influenza virus and SARS-CoV-2” (Eur J Med Chem, 2021)
The source made the active and inactive calls. The rule behind the calls is not given here.

What was measured:
Huh-7 = assay: (§1) Cytotoxicity against human Huh-7 cells assessed as reduction in cell viability by Celltiter-Glo luminescent cell viability assay; assay type: cell-based; conditions: huh-7
In short: (§2)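 Compound-exposed cells assessed by CellTiter-Glo luminescence versus DMSO control; CC50 from dose-response.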

dengue virus type 2 [1] = assay: Antiviral activity against Dengue virus serotype 2 New Guinea C infected in pre-seeded Huh-7 cells assessed as inhibition of viral replication incubated for 72 hrs by immunodetection based secondary yield reduction assay; assay type: functional, organism-based
[2] = as §1; assay type: cell-based; conditions: Huh-7 cells; in short: as §2
Zika virus = assay: Antiviral activity against Zika virus H/PF/2013 infected in pre-seeded Huh-7 cells assessed as inhibition of viral replication incubated for 72 hrs by immunodetection based secondary yield reduction assay; assay type: functional, organism-based; conditions: H/PF/2013, Huh-7, 72 h
[3] = Selectivity index, ratio of CC50 for human Huh-7 cells to IC50 for Zika virus H/PF/2013 infected in pre-seeded Huh-7 cells assessed as inhibition of viral replication incubated for 72 hrs by immunodetection based secondary yield reduction assay; assay type: toxicity, cell-based; conditions: read-out: Selectivity Index
[4] = Selectivity index, ratio of CC50 for human Huh-7 cells to IC50 for Dengue virus serotype 2 New Guinea C infected in pre-seeded Huh-7 cells assessed as inhibition of viral replication incubated for 72 hrs by immunodetection based secondary yield reduction assay; assay type: toxicity, cell-based; conditions: read-out: Selectivity Index
West Nile virus [5] = assay: Antiviral activity against West Nile virus lineage 1 (Italy/2009) infected in pre-seeded Huh-7 cells assessed as inhibition of viral replication incubated for 48 hrs by immunodetection based direct yield reduction assay; assay type: functional, organism-based
[6] = molecular target: PIK3CA (Phosphatidylinositol 4,5-bisphosphate 3-kinase catalytic subunit alpha isoform) (Homo sapiens, UniProt P42336); assay: Inhibition of human full length PIK3CA assessed as residual activity at 5 uM using PI:PS (1:3) as a substrate incubated for 10 mins by scintillation counting analysis relative to control; conditions: full length PIK3CA enzyme, probe PI:PS (1:3), read-out: Activity
In short: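 Radiometric kinase reaction with 10–50 ng enzyme and compound fixed at 5 μM, 10 μL at 30 °C for 10 min. Reactions spotted on filter and counted by scintillation. Residual activity is the mean ± SD of two independent experiments.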

[7] = molecular target: Src (Proto-oncogene tyrosine-protein kinase Src) (Homo sapiens, UniProt P12931); assay: Inhibition of human recombinant N terminal His6 tagged full length Src assessed as residual activity at 5 uM using KVEKIGEGTYGVVYK as a substrate in the presence of NP-40 incubated for 10 mins by scintillation counting analysis relative to control; conditions: probe KVEKIGEGTYGVVYK, read-out: Activity
In short: (§3)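 Compounds at fixed 5 μM; 10–50 ng kinase, substrate and NP-40/BSA per supplementary table, 10 μL at 30 °C for 10 min in low-binding tubes. Reactions spotted on filter, dried, scintillation counted. Mean ± SD of two independent experiments.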

West Nile virus [8] = assay: Antiviral activity against West Nile virus lineage 1 (Italy/2009) infected in pre-seeded Huh-7 cells assessed as inhibition of viral replication incubated for 48 hrs by immunodetection based plaque reduction assay; assay type: functional, organism-based; conditions: Huh-7, 48 h
[9] = Inhibition of full length Dengue virus 2 NS5 RNA dependent RNA polymerase incubated for 10 mins by picogreen staining based fluorescent analysis (Rvb= 0.32+/-0.05 uM); set-up: species or system dengue virus type 2
[10] = Antioxidant activity assessed as inhibition of ABTS radical scavenging activity at 10 uM to 1 mM measured after 10 mins; assay type: functional
In short: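 ABTS radical solution diluted in ethanol (1:100) to A734 0.70; 3.0 mL mixed with 30 μL sample in DMSO at 10 μM–1 mM; A734 read after exactly 10 min; ascorbic acid reference; % scavenging = (A0−As)/A0×100.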

CDK9/cyclin T1 = CDK9/cyclin T1 (Homo sapiens, UniProt P50750); assay: Inhibition of human full length CDK9/ His-tagged cT1 assessed as residual activity at 5 uM using CDKtide as a substrate in the presence of BSA incubated for 10 mins by scintillation counting analysis relative to control; assay type: protein-complex assay; conditions: full length CDK9/His-tagged cyclin T1 complex, probe CDKtide, read-out: Activity; in short: as §3
[11] = Selectivity index, ratio of CC50 for human Huh-7 cells to IC50 for West Nile virus lineage 1 (Italy/2009) infected in pre-seeded Huh-7 cells assessed as inhibition of viral replication incubated for 48 hrs by immunodetection based plaque reduction assay; assay type: toxicity, cell-based; conditions: read-out: Selectivity Index
[12] = molecular target: Fyn (Tyrosine-protein kinase Fyn) (Homo sapiens, UniProt P06241); assay: Inhibition of human recombinant N terminal His6 tagged full length Fyn assessed as residual activity at 5 uM using […] as a substrate in the presence of NP-40 incubated for 10 mins by scintillation counting analysis relative to control; conditions: probe […], read-out: Activity; in short: as §3
[13] = Selectivity index, ratio of CC50 for human Huh-7 cells to IC50 for West Nile virus lineage 1 (Italy/2009) infected in pre-seeded Huh-7 cells assessed as inhibition of viral replication incubated for 48 hrs by immunodetection based direct yield reduction assay; assay type: toxicity, cell-based; conditions: read-out: Selectivity Index
In short: (§4)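 Direct yield reduction in Huh7 cells (7000/well), infected with 50 TCID₅₀ of DENV or ZIKV, or 25 TCID₅₀ of WNV. Adsorption 1 h at 37 °C, then virus removed and serial compound dilutions added. Incubated 72 h (DENV, ZIKV) or 48 h (WNV). Viral antigen immunodetected on the monolayer. IC₅₀ by non-linear regression, mean of three experiments. SI = CC₅₀ (Huh7, CellTiter-Glo luminescence)/IC₅₀.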

[14] = Inhibition of full length ZIKA virus NS5 RNA dependent RNA polymerase incubated for 10 mins by picogreen staining based fluorescent analysis (Rvb= 1+/-0.2 uM)
[15] = Inhibition of DENV NS5-MTase domain using GpppA2'OMe-RNA74 as a substrate incubated for 30 mins by filter binding assay; set-up: species or system dengue virus type 2; conditions: read-out: IC50
In short: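 MTase (1 μM) incubated with increasing inhibitor in 40 mM Tris-HCl pH 7.5, 5 mM DTT, 10 μM AdoMet ([3H]-labelled), 0.5 μM GpppA2′OMe-RNA74 substrate, 30 °C for 30 min; stopped in ice-cold 100 μM AdoHcy; DEAE filter binding, scintillation counting.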

[16] = Inhibition of Dengue virus 2 […] RNA dependent RNA polymerase incubated for 10 mins by picogreen staining based fluorescent analysis (Rvb= 0.27+/-0.03 uM); set-up: species or system dengue virus type 2
[17] = molecular target: Abl (Tyrosine-protein kinase ABL1) (Homo sapiens, UniProt P00519); assay: Inhibition of human recombinant N terminal His6 tagged Abl (27 to end residue) assessed as residual activity at 5 uM using KKGEAIYAADFA-NH2 as a substrate in the presence of NP-40 incubated for 10 mins by scintillation counting analysis relative to control; conditions: probe KKGEAIYAADFA-NH2, read-out: Activity; in short: as §3
[18] = Inhibition of full length ZIKV NS5-MTase domain using 7MeGpppAC4 as a substrate incubated for 30 mins by filter binding assay; set-up: species or system Zika virus
[19] = Selectivity index, ratio of CC50 for human Huh-7 cells to IC50 for Dengue virus serotype 2 New Guinea C infected in pre-seeded Huh-7 cells assessed as inhibition of viral replication incubated for 72 hrs by immunodetection based direct yield reduction assay; assay type: toxicity, cell-based; conditions: read-out: Selectivity Index; in short: as §4
dengue virus type 2 [20] = assay: Antiviral activity against Dengue virus serotype 2 New Guinea C infected in pre-seeded Huh-7 cells assessed as inhibition of viral replication incubated for 72 hrs by immunodetection based direct yield reduction assay; assay type: functional, organism-based; conditions: Dengue virus, New Guinea C, Huh-7, 72 h; read-out: IC50
[21] = Dengue virus, New Guinea C, Huh-7, 72 h, read-out: IC50
[22] = West Nile virus, lineage 1 (Italy/2009), Huh-7, 48 h, read-out: IC50

CDK9/cyclin T1, sequence (O60563 whole entry): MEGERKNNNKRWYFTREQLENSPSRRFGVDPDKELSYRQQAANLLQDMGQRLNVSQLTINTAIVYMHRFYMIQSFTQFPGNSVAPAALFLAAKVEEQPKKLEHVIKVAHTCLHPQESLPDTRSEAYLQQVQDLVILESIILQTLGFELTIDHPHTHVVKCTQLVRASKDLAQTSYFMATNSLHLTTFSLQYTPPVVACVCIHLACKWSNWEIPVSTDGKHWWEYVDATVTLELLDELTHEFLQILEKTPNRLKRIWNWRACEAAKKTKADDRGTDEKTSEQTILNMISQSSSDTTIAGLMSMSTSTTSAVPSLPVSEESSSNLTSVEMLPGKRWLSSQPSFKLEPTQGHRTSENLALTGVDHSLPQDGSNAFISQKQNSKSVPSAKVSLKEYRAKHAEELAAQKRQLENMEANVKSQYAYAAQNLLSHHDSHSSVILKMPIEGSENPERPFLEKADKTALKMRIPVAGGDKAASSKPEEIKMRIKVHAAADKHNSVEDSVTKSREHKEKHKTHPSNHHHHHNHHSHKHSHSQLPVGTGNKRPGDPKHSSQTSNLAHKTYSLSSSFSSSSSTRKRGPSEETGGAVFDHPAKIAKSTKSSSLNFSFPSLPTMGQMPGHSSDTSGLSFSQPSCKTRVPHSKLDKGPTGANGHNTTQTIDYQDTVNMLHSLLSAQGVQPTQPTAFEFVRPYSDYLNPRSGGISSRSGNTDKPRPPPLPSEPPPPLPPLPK
CDK9/cyclin T1, sequence (P50750 whole entry): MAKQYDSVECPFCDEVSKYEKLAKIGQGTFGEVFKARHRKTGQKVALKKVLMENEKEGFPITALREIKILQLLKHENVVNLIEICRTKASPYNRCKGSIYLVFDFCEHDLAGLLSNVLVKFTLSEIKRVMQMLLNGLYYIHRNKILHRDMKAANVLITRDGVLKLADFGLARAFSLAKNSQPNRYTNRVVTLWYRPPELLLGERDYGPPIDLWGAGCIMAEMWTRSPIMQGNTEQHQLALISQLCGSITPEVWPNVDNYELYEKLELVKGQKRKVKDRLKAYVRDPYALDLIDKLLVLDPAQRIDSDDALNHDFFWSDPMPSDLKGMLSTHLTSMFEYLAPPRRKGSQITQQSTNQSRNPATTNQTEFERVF
Abl (Tyrosine-protein kinase ABL1), sequence (P00519 whole entry, the tested form may be a part): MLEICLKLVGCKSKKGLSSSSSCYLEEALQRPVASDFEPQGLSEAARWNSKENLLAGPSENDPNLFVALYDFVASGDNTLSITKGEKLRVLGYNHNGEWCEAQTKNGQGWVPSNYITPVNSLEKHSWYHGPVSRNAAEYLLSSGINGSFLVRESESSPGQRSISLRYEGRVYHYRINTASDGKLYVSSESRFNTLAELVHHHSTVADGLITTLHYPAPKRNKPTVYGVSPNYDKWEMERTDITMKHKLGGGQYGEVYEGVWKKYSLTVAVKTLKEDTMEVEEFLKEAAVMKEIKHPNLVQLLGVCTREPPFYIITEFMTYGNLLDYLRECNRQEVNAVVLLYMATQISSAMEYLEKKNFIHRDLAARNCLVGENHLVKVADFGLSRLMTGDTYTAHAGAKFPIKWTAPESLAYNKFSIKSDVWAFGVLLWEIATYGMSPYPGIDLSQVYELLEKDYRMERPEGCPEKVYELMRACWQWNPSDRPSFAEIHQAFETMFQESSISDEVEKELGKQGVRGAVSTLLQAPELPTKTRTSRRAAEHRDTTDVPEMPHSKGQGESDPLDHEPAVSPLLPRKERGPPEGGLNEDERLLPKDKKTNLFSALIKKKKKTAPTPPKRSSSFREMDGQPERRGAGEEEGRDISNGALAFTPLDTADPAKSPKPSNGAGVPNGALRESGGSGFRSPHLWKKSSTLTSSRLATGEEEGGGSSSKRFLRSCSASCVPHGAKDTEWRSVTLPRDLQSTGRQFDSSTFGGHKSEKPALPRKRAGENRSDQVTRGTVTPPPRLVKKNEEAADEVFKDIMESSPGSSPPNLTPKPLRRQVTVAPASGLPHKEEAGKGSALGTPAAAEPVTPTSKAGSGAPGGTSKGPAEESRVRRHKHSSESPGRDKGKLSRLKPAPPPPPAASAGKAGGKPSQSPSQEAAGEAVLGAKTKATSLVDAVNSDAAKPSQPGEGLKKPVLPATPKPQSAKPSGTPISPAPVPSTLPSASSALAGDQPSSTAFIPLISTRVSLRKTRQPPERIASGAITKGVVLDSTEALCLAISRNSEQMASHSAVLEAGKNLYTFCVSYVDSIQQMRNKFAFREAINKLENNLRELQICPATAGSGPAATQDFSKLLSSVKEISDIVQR
Src (Proto-oncogene tyrosine-protein kinase Src), sequence (P12931 2-536 limits assumed): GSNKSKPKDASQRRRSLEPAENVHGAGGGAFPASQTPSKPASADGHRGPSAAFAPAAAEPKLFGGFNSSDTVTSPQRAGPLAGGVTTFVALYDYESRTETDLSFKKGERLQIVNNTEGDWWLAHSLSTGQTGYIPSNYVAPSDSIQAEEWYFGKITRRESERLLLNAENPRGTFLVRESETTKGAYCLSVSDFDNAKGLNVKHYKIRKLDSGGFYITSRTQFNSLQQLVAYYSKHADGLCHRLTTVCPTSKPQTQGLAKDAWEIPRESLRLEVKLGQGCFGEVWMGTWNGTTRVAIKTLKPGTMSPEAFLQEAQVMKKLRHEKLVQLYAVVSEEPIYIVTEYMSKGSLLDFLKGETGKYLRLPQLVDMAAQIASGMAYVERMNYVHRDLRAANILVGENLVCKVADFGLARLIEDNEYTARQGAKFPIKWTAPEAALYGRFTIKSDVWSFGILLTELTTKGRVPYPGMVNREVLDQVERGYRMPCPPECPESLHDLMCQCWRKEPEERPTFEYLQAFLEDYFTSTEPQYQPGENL
Fyn (Tyrosine-protein kinase Fyn), sequence (P06241 whole entry): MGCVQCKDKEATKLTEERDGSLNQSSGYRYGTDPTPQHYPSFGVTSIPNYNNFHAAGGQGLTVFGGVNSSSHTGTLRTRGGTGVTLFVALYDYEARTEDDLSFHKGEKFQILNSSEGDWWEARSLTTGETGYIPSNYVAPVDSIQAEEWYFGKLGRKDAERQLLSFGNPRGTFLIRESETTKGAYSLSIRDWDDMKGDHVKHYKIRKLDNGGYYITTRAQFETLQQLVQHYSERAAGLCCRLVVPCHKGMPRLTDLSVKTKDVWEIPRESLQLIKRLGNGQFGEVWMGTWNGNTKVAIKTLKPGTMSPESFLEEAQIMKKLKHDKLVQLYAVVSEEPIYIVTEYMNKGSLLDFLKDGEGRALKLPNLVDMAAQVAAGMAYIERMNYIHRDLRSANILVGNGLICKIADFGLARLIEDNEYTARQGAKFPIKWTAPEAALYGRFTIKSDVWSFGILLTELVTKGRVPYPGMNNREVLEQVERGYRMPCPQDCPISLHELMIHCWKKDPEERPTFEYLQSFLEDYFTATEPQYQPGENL
PIK3CA (Phosphatidylinositol 4,5-bisphosphate 3-kinase catalytic subunit alpha isoform), sequence (P42336 whole entry, canonical isoform): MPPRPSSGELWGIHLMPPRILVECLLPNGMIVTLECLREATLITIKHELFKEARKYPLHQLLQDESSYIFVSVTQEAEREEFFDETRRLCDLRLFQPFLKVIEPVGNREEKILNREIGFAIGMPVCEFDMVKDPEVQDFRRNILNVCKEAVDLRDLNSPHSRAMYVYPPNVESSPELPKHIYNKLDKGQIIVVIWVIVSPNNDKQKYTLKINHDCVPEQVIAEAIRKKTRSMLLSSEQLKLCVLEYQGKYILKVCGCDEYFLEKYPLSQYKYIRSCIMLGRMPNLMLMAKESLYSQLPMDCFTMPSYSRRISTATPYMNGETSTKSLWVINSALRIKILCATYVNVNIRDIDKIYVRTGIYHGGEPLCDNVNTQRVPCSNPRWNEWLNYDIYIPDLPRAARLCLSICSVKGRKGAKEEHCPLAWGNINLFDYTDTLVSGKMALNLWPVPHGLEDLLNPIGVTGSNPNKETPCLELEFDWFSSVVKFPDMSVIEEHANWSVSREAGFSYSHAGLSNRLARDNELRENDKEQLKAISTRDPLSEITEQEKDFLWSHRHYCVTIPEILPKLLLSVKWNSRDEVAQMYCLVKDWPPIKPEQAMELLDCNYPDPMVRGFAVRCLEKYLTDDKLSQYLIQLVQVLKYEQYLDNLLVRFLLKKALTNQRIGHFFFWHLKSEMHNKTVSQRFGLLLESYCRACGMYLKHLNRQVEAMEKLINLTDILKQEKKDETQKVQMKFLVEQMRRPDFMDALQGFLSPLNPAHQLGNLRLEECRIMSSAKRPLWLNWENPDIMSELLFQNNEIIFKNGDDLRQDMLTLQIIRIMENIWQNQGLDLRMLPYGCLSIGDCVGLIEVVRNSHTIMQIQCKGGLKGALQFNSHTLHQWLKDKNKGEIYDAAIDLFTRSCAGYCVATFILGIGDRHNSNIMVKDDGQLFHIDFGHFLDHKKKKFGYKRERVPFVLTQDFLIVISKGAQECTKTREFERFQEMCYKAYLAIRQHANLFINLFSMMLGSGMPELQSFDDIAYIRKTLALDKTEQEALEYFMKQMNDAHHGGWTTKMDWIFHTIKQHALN

Row | SMILES | CC50 (Huh-7) [µM] | IC50 (Zika virus) [µM] | selectivity ratio at 72 h [3] | IC50 (dengue virus type 2 [1]; [21]) [µM] | selectivity ratio at 72 h [4] | further results
1 | FC(F)(F)c1ccc(/N=N/c2nc(NCCOc3ccccc3)nc3[nH]cnc23)cc1 | 8 | – | – | – | – | –
2 | CNc1nc(Nc2cccc(C(=O)O)c2)c2nc[nH]c2n1 | – | 33.5 | 6 | – | – | IC50 (dengue virus type 2 [1]; huh-7): Not Active; CC50 [2]: 200 µM
3 | O=C(O)c1cccc(Nc2nc(NCCOc3ccccc3)nc3[nH]cnc23)c1 | – | 29 | 7 | 28.2 | 7 | CC50 [2]: 200 µM
4 | FC(F)(F)c1ccc(NNc2nc(NCCOc3ccccc3)nc3[nH]cnc23)cc1 | 8 | – | – | – | – | –
5 | FC(F)(F)c1cccc(NNc2nc(NCCOc3ccccc3)nc3[nH]cnc23)c1 | 7.5 | – | – | – | – | –
6 | Oc1ccc(Nc2nc(NCCOc3ccccc3)nc3[nH]cnc23)cc1O | – | 25 | 8 | – | – | IC50 (dengue virus type 2 [1]; huh-7): Not Active; CC50 [2]: 200 µM
7 | Fc1cc(F)cc(/N=N/c2nc(NCCOc3ccccc3)nc3[nH]cnc23)c1 | 12 | – | – | – | – | –
8 | FC(F)(F)c1cccc(Nc2nc(NCCOc3ccccc3)c3nc[nH]c3n2)c1 | 6 | – | – | – | – | –
9 | FC(F)(F)c1cc(NNc2nc(NCCOc3ccccc3)nc3[nH]cnc23)cc(C(F)(F)F)c1 | 5 | – | – | – | – | –
10 | OCCNc1nc(Nc2cccc(F)c2)c2nc[nH]c2n1 | 136 | 8.9 | 15 | 29.8 | 5 | –
11 | Fc1cc(F)cc(NNc2nc(NCCOc3ccccc3)nc3[nH]cnc23)c1 | 8.5 | – | – | – | – | –
12 | CNc1nc(Nc2cccc(F)c2)c2nc[nH]c2n1 | 84 | 14.7 | 6 | 9.3 | 9 | –
13 | FC(F)(F)c1cc(/N=N/c2nc(NCCOc3ccccc3)nc3[nH]cnc23)cc(C(F)(F)F)c1 | 7.5 | – | – | – | – | –
14 | COc1cc(Nc2nc(NCCOc3ccccc3)nc3[nH]cnc23)cc(OC)c1OC | 7.5 | – | – | – | – | –
15 | COC(=O)c1cccc(Nc2nc(NCCOc3ccccc3)nc3[nH]cnc23)c1 | 100 | 8.2 | 12 | – | – | IC50 (dengue virus type 2 [1]; huh-7): Not Active
16 | Fc1cccc(/N=N/c2nc(NCCOc3ccccc3)nc3[nH]cnc23)c1 | 18.5 | 2.8 | 7 | 4 | 5 | IC50 (West Nile virus [5]; [22]): 0.6 µM; activity at 10 min, 5 µM [6]: 78%; activity at 10 min, 5 µM [7]: > 98%; IC50 (West Nile virus [8]): 0.6 µM; IC50 [9]: > 100 µM; Activity [10]: Active; activity at 10 min, 5 µM (CDK9/cyclin T1): > 98%; selectivity ratio at 48 h [11]: 30; activity at 10 min, 5 µM [12]: 89%; selectivity ratio at 48 h [13]: 28; IC50 [14]: > 100 µM; IC50 [15]: 226 µM; IC50 [16]: > 100 µM; activity at 10 min, 5 µM [17]: > 98%; IC50 [18]: Not Active
17 | COC(=O)c1cccc(Nc2nc(NCCO)nc3[nH]cnc23)c1 | – | 6.2 | 32 | 17.5 | 11 | CC50 [2]: 200 µM
18 | CNc1nc(Nc2cccc(C(=O)OC)c2)c2nc[nH]c2n1 | – | 8 | 25 | 18 | 11 | CC50 [2]: 200 µM
19 | Nc1ncnc2c1ncn2[C@@H]1O[C@H](C[C@@H](N)CC[C@H](N)C(=O)O)[C@@H](O)[C@H]1O [SINEFUNGIN] | – | – | – | – | – | IC50 [15]: 0.63 µM; IC50 ([18]; read-out: IC50): 1.18 µM
20 | OCCNc1nc(Nc2cccc(C(F)(F)F)c2)c2nc[nH]c2n1 | 50 | 10.6 | 5 | 4.5 | 11 | IC50 (West Nile virus [5]; [22]): 1.9 µM; IC50 (West Nile virus [8]): 1.5 µM; selectivity ratio at 48 h [11]: 33; selectivity ratio at 48 h [13]: 26
21 | Oc1cccc(Nc2nc(NCCOc3ccccc3)nc3[nH]cnc23)c1 | – | – | – | – | – | activity at 10 min, 5 µM (CDK9/cyclin T1): > 98%; activity at 10 min, 5 µM [17]: 65%
22 | Fc1cccc(Nc2nc(NCCOc3ccccc3)c3nc[nH]c3n2)c1 | 8 | – | – | – | – | –
23 | CNc1nc(Nc2cccc(C(F)(F)F)c2)c2nc[nH]c2n1 | – | – | – | 3.5 | 57 | IC50 (West Nile virus [5]; huh-7): Not Active; selectivity ratio at 72 h [19]: 41; IC50 (dengue virus type 2 [20]): 4.9 µM; CC50 [2]: 200 µM
